TRPC4 agonist: TRPC4 (mouse) channel activation. Q9QUQ5. HEK293 TRPC4beta/mu-opioid, Fluo4 calcium fluorescence; active compounds read high. B-score at 10 µM. 0.49% of 310,000 active. AID 2237;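 active = B-score above 5 SD of library B-scores, and initial fluorescence ratio not above library mean plus 5 SD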;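 also: positive B-score marks a calcium rise read as TRPC4 activation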
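Test system: HEK293 cells stably co-expressing mouse TRPC4beta and mu-opioid receptor | Schedule: Fluo4 dye loading 45 min at room temperature, 110 s recording | Measured by: Kinetic Fluo4 calcium fluorescence, 5 s baseline at 1 Hz | Evaluation: B score of integrated ratio | Controls: Buffer (low) and maximal DAMGO (high)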
TRPC4 inh: blocks the mouse TRPC4 cation channel | Q9QUQ5 | HEK293 TRPC4beta/mu-opioid, DAMGO-evoked Fluo4 calcium flux; active compounds read low | B-score at 10 µM | 0.39% of 300,000 active;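 active = B-score over 3 SD under the library average, no early fluorescence shift, positive overall ratio signal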
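Assay system: HEK293 cells with stable TRPC4beta plus mu-opioid receptor expression. Dosing: single dose. Measured by: Fluo4 Ca2+ flux fluorescence. Also added: DAMGO in two steps, submaximal then maximal. Read-out: B score from integrated Fluo4 fluorescence ratio.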
TRPC6 inhibitor: inhibitors of mouse TRPC6 channel; Q61143; HEK293-TRPC6, membrane potential dye, ACh-evoked depolarization; active compounds read low; B-score at 10 µM; 1.1% of 310,000 active; AID 2553;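 active = B-score under library mean minus 3 SD, initial fluorescence not abnormally high, positive integrated signal ratio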;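 also: B-score derived from integrated fluorescence ratio over the kinetic read; more negative B-score means stronger inhibition of depolarization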
Target sequence (Q61143 whole entry, looked up): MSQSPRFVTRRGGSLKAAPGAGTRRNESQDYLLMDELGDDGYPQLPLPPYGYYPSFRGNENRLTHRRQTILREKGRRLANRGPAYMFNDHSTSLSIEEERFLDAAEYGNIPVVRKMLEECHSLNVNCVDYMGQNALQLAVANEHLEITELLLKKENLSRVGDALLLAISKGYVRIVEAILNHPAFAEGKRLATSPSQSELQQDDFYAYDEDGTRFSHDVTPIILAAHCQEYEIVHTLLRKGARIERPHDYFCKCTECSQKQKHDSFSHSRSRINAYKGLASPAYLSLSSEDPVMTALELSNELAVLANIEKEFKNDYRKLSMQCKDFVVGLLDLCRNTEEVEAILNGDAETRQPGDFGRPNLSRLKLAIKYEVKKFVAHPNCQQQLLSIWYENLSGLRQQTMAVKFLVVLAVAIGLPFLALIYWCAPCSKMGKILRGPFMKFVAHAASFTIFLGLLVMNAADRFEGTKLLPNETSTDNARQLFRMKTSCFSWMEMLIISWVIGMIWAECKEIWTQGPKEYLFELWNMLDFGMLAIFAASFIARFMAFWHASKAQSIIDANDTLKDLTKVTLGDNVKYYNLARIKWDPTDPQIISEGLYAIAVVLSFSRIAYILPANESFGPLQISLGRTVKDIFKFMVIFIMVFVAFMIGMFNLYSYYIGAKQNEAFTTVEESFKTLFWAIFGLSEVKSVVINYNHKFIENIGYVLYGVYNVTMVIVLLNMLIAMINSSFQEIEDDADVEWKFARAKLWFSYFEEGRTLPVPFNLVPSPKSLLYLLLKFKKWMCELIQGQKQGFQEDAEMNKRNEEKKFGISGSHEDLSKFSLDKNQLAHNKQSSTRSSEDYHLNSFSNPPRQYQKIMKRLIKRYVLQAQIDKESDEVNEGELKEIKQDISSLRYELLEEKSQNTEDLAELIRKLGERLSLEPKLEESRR
TRPC4 potent: allosteric potentiators of mouse TRPC4 channel; Q9QUQ5; HEK293 TRPC4beta/mu-opioid, DAMGO EC20, Fluo-4 Ca2+ flux; active compounds read high; B-score at 10 µM; 0.42% of 310,000 active;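 active = B-score of calcium response area above 5 SD of library B-scores, with initial fluorescence ratio within 5 SD of library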;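 also: B-score of integrated fluorescence ratio over time as area under calcium response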
TRPC6 act: mouse TRPC6 channel activation. Q61143. AID 2550. 0.13% of 310,000 active. B-score at 10 µM. HEK293-TRPC6 membrane potential dye fluorescence; active compounds read high;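 active = B-score of the integrated fluorescence ratio above library mean plus 3 SD, and starting fluorescence ratio within library mean plus 5 SD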;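 also: higher score means more depolarization so channel activation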
TRPC4 spec 2: mouse TRPC4 off-target activity of TRPC6 inhibitors, second screen | shares compounds with TRPC6 inhibitor | HEK293 TRPC4/MOR, membrane potential dye fluorescence; channel activated by saturating DAMGO dose | inhibition, % at 10 µM | 42% of 920 active | AID 2776;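 active = compounds whose fluorescence signal differed from control wells by over 3 SD, either direction, in both duplicate plates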
TRPC4 spec: tests whether TRPC6 inhibitors also affect mouse TRPC4; shares compounds with TRPC6 inhibitor; HEK293 TRPC4/mu-opioid, membrane potential fluorescence; activity change, negative = inhibition, % at 10 µM; 61% of 920 active; AID 2777;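 active = rise or fall in signal beyond 3 SD of buffer-only wells in both replicate plates, either sign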;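 also: integrated kinetic ratio of fluorescence range over baseline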
HEK293 MPD ctr 2-1: second counter-screen for TRPC6 inhibitors: parental HEK293 cells; shares compounds with TRPC6 inhibitor; parental HEK293 membrane potential dye fluorescence; maximal acetylcholine challenge after compound addition; signal change vs control, % at 10 µM; 31% of 920 active; AID 2779;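 active = membrane potential signal moving either way by over 3 SD of the maximum-effect control, in both duplicate plates, meaning non-specific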
HEK293 MPD ctr-1: counter-screen for TRPC6 inhibitors: effect in parental HEK293 cells; parental HEK293 membrane potential dye fluorescence; membrane potential signal change, % at 10 µM; 60% of 920 active; shares compounds with TRPC6 inhibitor; AID 2780;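 active = membrane potential signal shifting up or down by more than 3 SD of buffer-only wells, on both duplicate plates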
HEK293 MPD ctr-2: counter-screen for TRPC6 modulators: effect in parental HEK293 cells; shares compounds with TRPC6 inhibitor; membrane potential dye fluorescence; membrane potential signal change, % at 10 µM; 51% of 2,400 active; AID 488924;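 active = membrane potential signal moves up or down beyond 5 SD from buffer-only wells, on both duplicate plates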
HEK293 MPD ctr 2-2: second counter-screen for TRPC6 modulators: effect in parental HEK293 cells. 14% of 2,400 active. shares compounds with TRPC6 inhibitor. membrane potential dye fluorescence; after compound, maximal acetylcholine stimulation. inhibition, % at 10 µM;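 active = membrane potential signal drops by more than 5 SD from the mean control signal, in both duplicate plates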;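 also: plate controls were acetylcholine ECmax control wells for no effect and buffer only wells for full effect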
TRPC4 ctr mod: tests whether TRPC6 modulators also affect mouse TRPC4. percent change from control (negative = decrease, positive = increase), % at 10 µM. shares compounds with TRPC6 inhibitor. AID 488927. HEK293 TRPC4/mu-opioid, membrane potential fluorescence. 69% of 2,400 active;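 active = membrane potential signal moved up or down beyond 5 SD of buffer control wells, in both duplicate plates, actives on both sides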;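 also: plate controls were assay buffer wells for no effect and DAMGO maximal-effect wells for full effect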
TRPC4 ctr inh 2: mouse TRPC4 off-target activity of TRPC6 modulators, second screen; shares compounds with TRPC6 inhibitor; HEK293 TRPC4/mu-opioid, membrane potential dye fluorescence; stimulated with maximal-effect DAMGO; inhibition, % at 10 µM; 55% of 2,400 active;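 active = drop in membrane potential signal beyond 5 SD of the control wells in both duplicate plates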;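 also: TRPC4 counter screen for TRPC6 hits run under conditions tuned for TRPC6 not TRPC4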
TRPC6 inh conf: mouse TRPC6 inhibitor confirmation. shares compounds with TRPC6 inhibitor. HEK293-TRPC6, membrane potential dye, ACh-evoked depolarization. inhibition, % at 10 µM. 43% of 3,300 active;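 active = fluorescence ratio falls more than 5 SD below the full-stimulation control mean, in both duplicate runs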;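 also: integrated fluorescence ratio of peak minus minimum over baseline after agonist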
TRPC6 act confirm: confirmation of mouse TRPC6 activators | shares compounds with TRPC6 inhibitor | HEK293-TRPC6 membrane potential dye fluorescence, FDSS | activation, % at 10 µM | 11% of 2,800 active | AID 488961;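 active = ratio signal rise beyond 5 SD above unstimulated control wells' mean, seen in both duplicate runs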;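 also: plate controls were buffer EC0 wells for no effect and acetylcholine ECmax response for full effect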
Starred values were filed as active, the others as inactive; i = inactive; x = no result shown. Sampled rows, rich in hits. Any-hit rate of the full collection: about 2.3%.

SMILES	TRPC4 agonist	TRPC4 inh	TRPC6 inhibitor	TRPC4 potent	TRPC6 act	HEK293 MPD ctr-2	HEK293 MPD ctr 2-2	TRPC4 ctr mod	TRPC4 ctr inh 2	TRPC6 inh conf	TRPC6 act confirm	others
CCN(CCNC(=O)C1CCN(Cc2nc(-c3cccc(Cl)c3)oc2C)CC1)c1ccccc1	i	i	i	i	i	x	x	x	x	x	x
CCN(CC(=O)NC(C)(C)C)C(=O)CCl	i	i	i	i	i	x	x	x	x	x	x
O=C(NCC(c1ccco1)N1CCCC1)c1ccccc1Sc1ccc(C(F)(F)F)cc1[N+](=O)[O-] (stereo unspecified)	i	i	-6.6*	i	i	x	x	x	x	i	i	TRPC4 spec 2=i;TRPC4 spec=3.1%*;HEK293 MPD ctr 2-1=245%*;HEK293 MPD ctr-1=i
c1ccc(-c2cc3c(N4CCCC4)ncnc3s2)cc1	i	i	i	i	i	x	x	x	x	x	x
N=c1c2c3c(sc2ncn1CCCO)CCCC3	i	i	i	i	i	x	x	x	x	x	x
CN1CCN(c2ccccc2NC(=O)c2ccc(N3CCCCC3)c([N+](=O)[O-])c2)CC1	i	i	-6.2*	i	i	-121%*	i	-31%*	76%*	44%*	i
Cn1c(-c2ccc3c(c2)OCO3)cnc1NCc1cccc(Cl)c1	i	i	-7.9*	i	i	x	x	x	x	i	i	TRPC4 spec 2=46%*;TRPC4 spec=i;HEK293 MPD ctr 2-1=i;HEK293 MPD ctr-1=i
COC(=O)c1cc(OC(=O)c2ccc(=O)[nH]c2)cc(C(=O)OC)c1	i	i	i	i	i	x	x	x	x	x	x
COCCN1C(=O)C(=O)/C(=C(/O)c2ccc(S(=O)(=O)N3CCOCC3)cc2)C1c1cccc(Cl)c1 (stereo unspecified)	i	i	i	i	i	x	x	x	x	x	x
COc1ccc(C(=O)NC(=S)NNC(=O)COc2ccccc2)cc1	i	i	i	i	i	x	x	x	x	x	x
CC(C)C(NC(=O)/C=C/c1ccc(F)cc1)C(C)C	i	i	-6.9*	i	i	x	x	x	x	i	i	TRPC4 spec 2=i;TRPC4 spec=i;HEK293 MPD ctr 2-1=i;HEK293 MPD ctr-1=i
OC(C#CCN1CCCC1)(c1ccccc1)c1cccc(F)c1 (stereo unspecified)	i	i	-5.5*	i	i	i	123%*	14%*	32%*	96%*	x
O=C(Nc1ccccc1NC(=O)c1c(F)cccc1F)c1c(F)cccc1F	i	i	-5.8*	i	i	i	i	i	i	i	i
Clc1ccc(C(c2ccccc2)N2CCNCC2)cc1 (stereo unspecified)	i	i	-7.8*	i	i	x	x	x	x	i	i	TRPC4 spec 2=61%*;TRPC4 spec=i;HEK293 MPD ctr 2-1=i;HEK293 MPD ctr-1=i
CCCn1c(N2CCN(Cc3ccc(Cl)cc3)CC2)nc2ccccc21	i	i	i	i	i	x	x	x	x	x	x
Cc1cc(C)nc(NC2=NCC(=O)N2c2cc(Cl)cc(Cl)c2)n1	i	i	i	i	i	x	x	x	x	x	x
CCNc1oc(-c2cccc3ccccc23)nc1C#N	i	i	i	i	i	x	x	x	x	x	x
CC(=O)N(Cc1ccc(F)cc1)C1=C(NCCc2ccccc2)C(=O)c2ccccc2C1=O	i	i	-11*	i	i	x	x	x	x	i	i	TRPC4 spec 2=i;TRPC4 spec=-11%*;HEK293 MPD ctr 2-1=i;HEK293 MPD ctr-1=-182%*
CC(=O)NNC(=S)NC(=O)c1ccc(C)cc1	i	i	i	i	i	x	x	x	x	x	x
CCN1CCN(C2=C(NS(=O)(=O)c3ccc(NC(C)=O)cc3)C(=O)c3ccccc3C2=O)CC1	i	i	i	i	i	x	x	x	x	x	x
CCC(=O)N1CCN(c2ccc(NC(=O)COc3ccccc3Cl)cc2)CC1	i	i	i	i	i	x	x	x	x	x	x
CCCCCCN1C=CC=C/C1=C/C=C(C#N)C#N	i	i	i	i	26*	370%*	i	102%*	i	i	118%*
O=C(NC1CCCC1)C(c1ccncc1)N(CCCN1CCOCC1)C(=O)c1ccc(-c2ccccc2)[nH]1 (stereo unspecified)	i	i	-5.1*	i	i	i	i	i	36%*	i	i
COc1ccc(-c2nnc(SCC(=O)Nc3cc(C)on3)o2)cc1	i	i	i	i	i	x	x	x	x	x	x
CCCOc1ccc(C(=O)NNC(=S)NC(C)=O)cc1	i	i	i	i	i	x	x	x	x	x	x
SMILES	TRPC4 agonist	TRPC4 inh	TRPC6 inhibitor	TRPC4 potent	TRPC6 act	HEK293 MPD ctr-2	HEK293 MPD ctr 2-2	TRPC4 ctr mod	TRPC4 ctr inh 2	TRPC6 inh conf	TRPC6 act confirm	others
N=c1sccn1CC(=O)Nc1cc(Cl)ccc1Oc1ccccc1	i	i	-9.6*	i	i	x	x	x	x	69%*	i	TRPC4 spec 2=24%*;TRPC4 spec=i;HEK293 MPD ctr 2-1=i;HEK293 MPD ctr-1=i
CN(C)CCCN=Cc1c(O)n(Cc2ccc3c(c2)OCO3)c(=O)c2ccccc12	i	i	i	i	i	x	x	x	x	x	x
Cc1ccc(NC(=O)Cn2c(=O)oc3ccccc32)cc1	i	i	i	i	i	x	x	x	x	x	x
Clc1ccc2c(NCc3ccccc3)ccnc2c1	i	i	-5.5*	i	i	-98%*	i	-23%*	78%*	38%*	i
CCN1CCN(c2cc(C)c3cc(NC(=O)c4ccc(Br)o4)ccc3n2)CC1	i	-6*	-5.5*	i	i	i	i	-12%*	42%*	i	i
COc1ccc(-c2nn(-c3ccccc3C)cc2CNC(C)Cn2cncn2)cc1F (stereo unspecified)	i	i	i	i	i	x	x	x	x	x	x
COc1ccccc1-c1ccc(/C=C2/C=C(C)OC2=O)o1	i	i	i	i	i	x	x	x	x	x	x

Screens: PubChem BioAssay, Johns Hopkins Ion Channel Center
